T cruzi repl: blocks replication of Trypanosoma cruzi | T. cruzi beta-gal in NIH3T3, luminescence, 90 h | inhibition, % (no concentration beside the values) | 300,000 tested, 1.4% active;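 active = mean inhibition across valid replicates above about 55%, limit read from the data; inconclusive = mean below that limit but half or more replicates reach it; inactive = mean below it, under half of replicates reach it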;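 note: signal also drops with host cell toxicity which is not excluded here; higher percent means less beta-gal luminescence so fewer parasites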
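System – NIH/3T3 host cells with β-galactosidase reporter T. cruzi · Doses – single 50 nL compound addition per well in DMSO · Reagent – 5000 T. cruzi trypomastigotes/well · Medium – Low-serum DMEM with 2% FBS · Timing – ≥90 h infection period, 3 h prior cell attachment · Evaluation – parasite load inhibition, % · Technique – GalScreen luminescence, 60 min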
PolyA inh: inhibitors of polyadenylation in S. cerevisiae. 300,000 tested, 0.02% active. S. cerevisiae SKY197-pL101 polyadenylation reporter, beta-gal luminescence; efflux-impaired pdr1/pdr3 knockout yeast; score 100 = 6 SD above DMSO. activity score, % at 12 µM. AID 1875;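 active = lowest replicate activity score at least 50, where 100 means six control SD above control mean; inconclusive = lowest score under 50 but half or more replicates reach 50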;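 note: yeast exposed to compound for 9 h at 30 °C; higher score means more reporter readthrough which indicates perturbed polyadenylation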
L major viab: reduces viability of Leishmania major promastigotes; inhibition, % at 10 µM; 200,000 tested, 9% active; resazurin fluorescence viability; in the data active = inhibition above about 50%;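 note: promastigotes grown with compound for 44 hours at 28 °C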
NLRP3 yeast inh: NALP3 inhibition in yeast; Yeast reconstituted NLRP3/ASC/caspase-1, beta-gal luminescence, 24 h; 330,000 tested, 0.39% active; inhibition, % at 10 µM;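 active = inhibition of 50% or more; inactive = inhibition below 50%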
NALP1 inh: inhibitors of NALP1 inflammasome in yeast | S. cerevisiae NALP1/ASC/caspase-1 growth, X-gal OD620, 72 h | inhibition, % at 10 µM | 280,000 tested, 0.61% active | AID 2071; in the data active = inhibition mostly above about 24%, no sharp cut-off; inactive = mostly below about 32%
Calb FLC: affects C. albicans growth with fluconazole. C. albicans CaCi-2 + fluconazole, Alamar Blue growth, 48 h. growth inhibition, % (concentration not given with the values). 300,000 tested, 0.57% active;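 active = growth inhibition above about 58% in most replicates, limit read from the data, passing the limit was not always enough; inconclusive = exactly half the replicates above a set limit; inactive = most replicates below a set limit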;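 note: all wells also contain fluconazole at 8 µg/ml as a sub-toxic cotreatment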
Numbers stand for hits; - = inactive; ? = inconclusive; . = not tested or not shown. Only a selection was taken, and hits are over-represented in it overall.

SMILES | T cruzi repl | PolyA inh | L major viab | NLRP3 yeast inh | NALP1 inh | Calb FLC
Cc1ccc(C(=O)c2c[nH]c3c(F)cc(F)cc3c2=O)cc1 | - | - | - | - | - | -
CC1=Nc2ccccc2N=C(NC(=O)CSC(=S)N2CCCCC2)C1c1ccccc1 (configuration not stated) | - | - | . | - | - | -
O=C(Nc1nc(-c2ccccn2)cs1)C1CC1 | - | - | 86.2 | - | - | -
COc1ccc(CCN(Cc2cccs2)S(=O)(=O)c2ccc(S(=O)(=O)N(C)C3CCCCC3)cc2)cc1OC | 61 | - | - | - | - | -
CCOC(=O)c1cc(C(=O)OCC)cc(-n2c(C)cc(C(=O)CN3CCOCC3)c2C)c1 | - | - | 93 | - | - | -
NCc1ccccc1COc1ccccc1 | - | - | - | - | - | -
CCc1ccc(Nc2cnn(-c3nc4ccccc4s3)c(=O)c2Cl)cc1 | - | - | 65 | - | - | -
COc1nnc(-c2ccc(N3CCOCC3)c(NC(=O)C3CCCCC3)c2)c2ccccc12 | - | - | - | - | - | -
O=S(=O)(c1ccc(NC(=S)NCc2ccco2)cc1)N1CCCC1 | - | - | 51.7 | - | - | -
CC(C)CC(=O)NC(=S)Nc1ccc(S(=O)(=O)N2CCN(C)CC2)cc1 | - | - | 67 | - | - | -
CCCn1c(=S)[nH]c2cc(C(=O)N3CCN(C4CCCCC4)CC3)ccc2c1=O | - | - | . | - | - | -
COCCNC(=O)c1onc(CCl)c1C(=O)OC | - | - | 92 | - | - | -
O=C(O)c1cccc(CSc2n[nH]c(-c3ccc(Cl)cc3Cl)n2)c1 | - | - | - | - | 53.1 | -
CC(=O)Nc1c(-c2ccccc2)nc2cc(C)ccn12 | - | ? | . | - | - | -
CCN(CC)CCCNc1ccc(-c2nnc(-c3ccc(OCC(C)C)cc3)o2)cn1 | 55 | - | . | - | - | -
CC(=O)C[C@H](O)CC(=O)[C@H]1OC(=O)CC/C=C\Cc2ccccc21 | . | . | . | - | . | .
Cc1cn(C(=O)c2ccccc2)c(=S)n1-c1ccc(Cl)cc1 | - | - | 85 | - | - | -
c1ccc(OCCN2CCN(Cc3nc(-c4ccc5c(c4)OCO5)no3)CC2)cc1 | - | - | 68.2 | - | - | -
CN1CCN(NC(=O)Nc2ccc(F)cc2)CC1 | - | - | . | - | - | ?
CCc1ccc(-c2nc(CN3CCC(C(=O)NCc4ccc(F)cc4)CC3)c(C)o2)cc1 | - | - | - | - | - | -
O=C(Nc1ncccc1O)c1cccc(S(=O)(=O)N2CCCC2)c1 | - | - | . | - | . | -
CC(C)N1C(=O)S/C(=C/c2cccnc2)C1=O | - | - | 71.0 | - | - | -
CCCCCCn1c(=O)c(F)cn(Cc2ccc(OC)c([N+](=O)[O-])c2)c1=O | - | - | 91 | - | - | -
Cc1cc(C=O)c(C)n1-c1cc(C(F)(F)F)ccc1N1CCOCC1 | - | - | 94 | - | - | .
O=C(NC1CC1)C1CCN(C2CCN(C(=O)c3ccc(C(F)(F)F)cc3)CC2)CC1 | - | - | . | - | - | -
SMILES | T cruzi repl | PolyA inh | L major viab | NLRP3 yeast inh | NALP1 inh | Calb FLC
Cc1ccc2oc(=O)c3cc(C(=O)NCCCN4C(C)CCCC4C)sc3c2c1 (configuration not stated) | - | - | . | - | - | -
COc1ccc(C2CC(c3ccccc3)=NN2C(=O)COC(=O)c2cnc(Cl)c(Cl)c2)cc1 (configuration not stated) | - | - | 97 | - | - | -
CN(C)CCN(C(=O)c1ccc(S(=O)(=O)N(C)C)cc1)c1nc2cc3c(cc2s1)OCCO3 | 60.7 | - | - | - | - | -
Cc1ccc(C(C)C)c(OCC(=O)Nn2c(C)nc3ccccc3c2=O)c1 | - | - | - | - | - | -
CC1(C)C2CCC(C2)C1(C)NC(=O)CN1CCN(Cc2ccccc2)CC1 (configuration not stated) | - | - | 81 | - | - | -
CCCOc1cc(CC(=O)NCc2ccco2)ccc1OC | - | - | - | - | - | -
CC(C)CC(c1nnnn1C(C)C)N1CCN(c2ccccc2)CC1 (configuration not stated) | - | - | - | - | - | -
COc1ccccc1OCC(O)Cn1c(=N)n(Cc2ccccc2)c2ccccc21 (configuration not stated) | - | - | 100.5 | - | - | -
CCOc1ccccc1NC(=O)COC(=O)CSc1ccc(Cl)cc1 | - | - | 57 | - | - | -
COc1ccccc1Oc1c(C)oc2c(CN3CCOCC3)c(O)ccc2c1=O | - | - | . | - | - | -
CCN(CC)S(=O)(=O)c1cccc(NC(=S)NC(=O)/C=C/c2ccc(S(=O)(=O)N3CCOCC3)cc2)c1 | - | - | 79.8 | - | - | -
COc1ccc(O)c(C(=O)c2cc(C(=O)NCCc3ccccc3)c(=O)n(CCc3ccccc3)c2)c1 | - | - | 77 | - | - | -
O=C(NCCOc1ccccc1Cl)c1ccc2c(c1)S(=O)(=O)c1cc(Cl)ccc1C2=O | . | . | . | - | . | .
Cc1ccc(NC(=O)/C(=C/c2cccc([N+](=O)[O-])c2)NC(=O)C2CCCCC2)cc1 | - | - | - | - | - | -
CN1CCN(C(=O)/C(=C\c2cccc([N+](=O)[O-])c2)NC(=O)c2cccs2)CC1 | - | - | - | - | - | -
CCN(CC)CCN(C(=O)C1=COCCO1)c1nc2ccc(C)cc2s1 | 58.9 | - | . | - | - | -
COC(=O)[C@@]1(Cc2ccc(F)cc2)[C@H]2c3cc(C(=O)N(C)C)n(Cc4nc5ccccc5[nH]4)c3C[C@H]2CN1C(=O)c1ccccc1 | . | . | - | - | - | .
O=C(c1cc2ccccc2oc1=O)N(c1ccc(Cl)cc1)C1C=CS(=O)(=O)C1 (configuration not stated) | - | - | 61 | - | - | -
COc1cccc(NC(=O)c2cc([N+](=O)[O-])ccc2NCc2cccnc2)c1 | - | - | - | - | - | -
OC(COc1ccc(Cl)cc1)CN1CCN(c2ccccn2)CC1 (configuration not stated) | - | - | . | - | . | -
CCOc1cc(CNCc2cccs2)cc(Br)c1OCC | - | - | - | - | - | -
NC(=O)c1ccccc1N/C=C/C(=O)c1ccc(Cl)cc1Cl | - | - | 86 | . | - | -
CC(/C=C/c1ccc(OCc2ccccc2)cc1)=N\O | - | - | 83 | - | - | -
